ChEMBL document CHEMBL4732078 (Eur J Med Chem, 2021)
Active and inactive are the calls of the source. No cut-off for these calls is given here.

Columns and labels:
[1] = target: Phosphatidylinositol 4,5-bisphosphate 3-kinase catalytic subunit alpha isoform (Homo sapiens, UniProt P42336); assay: Inhibition of human PI3Kalpha using PIP2 as substrate in presence of ATP measured after 30 mins by HTRF assay
Outline: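 HTRF kit assay. Enzyme incubated with 10 μM PIP2; reaction started by adding ATP and run 30 min at room temperature, then stop solution and detection mix added and luminescence read. Compounds kept as 10 mM DMSO stocks.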

SJRH30 = assay: Antiproliferative activity against human Rh30 cells assessed as reduction in cell viability after 72 hrs by sulforhodamine B assay; type: functional, cell-based; conditions: SJRH30, 72 h
Outline: (§1)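 SRB assay. Exponentially growing cells seeded at 3000–5000/well, compounds added serially diluted after 24 h, cultured 72 h. Cells fixed with 10% TCA, stained with SRB, dye dissolved in 10 mM Tris-HCl, absorbance read at 560 nm. Inhibition = (ODcontrol − ODtreated)/ODcontrol × 100%. IC50 is the mean of at least three independent tests.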

[2] = Inhibition of human PI3K p110alpha H1047R mutant/p85alpha using PIP2 as substrate incubated for 30 mins in presence of ATP by HTRF assay
[3] = Inhibition of human PI3Kgamma R459Q mutant using PIP2 as substrate in presence of ATP measured after 30 mins by HTRF assay
NCI-H460 = assay: Antiproliferative activity against human NCI-H460 cells assessed as reduction in cell viability after 72 hrs by sulforhodamine B assay; type: functional, cell-based; conditions: NCI-H460, 72 h; outline: as §1
Calu-3 = assay: Antiproliferative activity against human Calu3 cells assessed as reduction in cell viability after 72 hrs by sulforhodamine B assay; type: functional, cell-based; conditions: Calu-3, 72 h; outline: as §1
NCI-H358 = assay: Antiproliferative activity against human NCI-H358 cells assessed as reduction in cell viability after 72 hrs by sulforhodamine B assay; type: functional, cell-based; conditions: NCI-H358, 72 h; outline: as §1
NCI-H23 = assay: Antiproliferative activity against human NCI-H23 cells assessed as reduction in cell viability after 72 hrs by sulforhodamine B assay; type: functional, cell-based; conditions: NCI-H23, 72 h; outline: as §1
NCI-H522 = assay: Antiproliferative activity against human NCI-H522 cells assessed as reduction in cell viability after 72 hrs by sulforhodamine B assay; type: functional, cell-based; conditions: NCI-H522, 72 h; outline: as §1
NCI-H226 = assay: Antiproliferative activity against human H226 cells assessed as reduction in cell viability after 72 hrs by sulforhodamine B assay; type: functional, cell-based; conditions: NCI-H226, 72 h; outline: as §1
NCI-H1650 = assay: Antiproliferative activity against human NCI-H1650 cells assessed as reduction in cell viability after 72 hrs by sulforhodamine B assay; type: functional, cell-based; conditions: NCI-H1650, 72 h; outline: as §1
A549 = assay: Antiproliferative activity against human A549 cells assessed as reduction in cell viability after 72 hrs by sulforhodamine B assay; type: functional, cell-based; conditions: A549, 72 h; outline: as §1
NCI-H1975 = assay: Antiproliferative activity against human NCI-H1975 cells assessed as reduction in cell viability after 72 hrs by sulforhodamine B assay; type: functional, cell-based; conditions: NCI-H1975, 72 h; outline: as §1
SK-OV-3 = assay: Antiproliferative activity against human SK-OV-3 cells assessed as reduction in cell viability after 72 hrs by sulforhodamine B assay; type: functional, cell-based; outline: as §1
PC-3 = assay: Antiproliferative activity against human PC-3 cells assessed as reduction in cell viability after 72 hrs by sulforhodamine B assay; type: functional, cell-based; outline: as §1
BT-474 = assay: Antiproliferative activity against human BT-474 cells assessed as reduction in cell viability after 72 hrs by sulforhodamine B assay; type: functional, cell-based; outline: as §1
MCF7 = assay: Antiproliferative activity against human MCF7 cells assessed as reduction in cell viability after 72 hrs by sulforhodamine B assay; type: functional, cell-based; outline: as §1
T47D = assay: Antiproliferative activity against human T47D cells assessed as reduction in cell viability after 72 hrs by sulforhodamine B assay; type: functional, cell-based; outline: as §1
LoVo = assay: Antiproliferative activity against human LoVo cells assessed as reduction in cell viability after 72 hrs by sulforhodamine B assay; type: functional, cell-based; outline: as §1
HCC1954 = assay: Antiproliferative activity against human HCC1954 cells assessed as reduction in cell viability after 72 hrs by sulforhodamine B assay; type: functional, cell-based; outline: as §1
SK-BR-3 = assay: Antiproliferative activity against human SK-BR-3 cells assessed as reduction in cell viability after 72 hrs by sulforhodamine B assay; type: functional, cell-based; outline: as §1
MDA-MB-231 = assay: Antiproliferative activity against human MDA-MB-231 cells assessed as reduction in cell viability after 72 hrs by sulforhodamine B assay; type: functional, cell-based; outline: as §1
ZR-75-1 = assay: Antiproliferative activity against human ZR-75-1 cells assessed as reduction in cell viability after 72 hrs by sulforhodamine B assay; type: functional, cell-based; outline: as §1

Sequence of Phosphatidylinositol 4,5-bisphosphate 3-kinase catalytic subunit alpha isoform (P42336 whole entry, canonical isoform): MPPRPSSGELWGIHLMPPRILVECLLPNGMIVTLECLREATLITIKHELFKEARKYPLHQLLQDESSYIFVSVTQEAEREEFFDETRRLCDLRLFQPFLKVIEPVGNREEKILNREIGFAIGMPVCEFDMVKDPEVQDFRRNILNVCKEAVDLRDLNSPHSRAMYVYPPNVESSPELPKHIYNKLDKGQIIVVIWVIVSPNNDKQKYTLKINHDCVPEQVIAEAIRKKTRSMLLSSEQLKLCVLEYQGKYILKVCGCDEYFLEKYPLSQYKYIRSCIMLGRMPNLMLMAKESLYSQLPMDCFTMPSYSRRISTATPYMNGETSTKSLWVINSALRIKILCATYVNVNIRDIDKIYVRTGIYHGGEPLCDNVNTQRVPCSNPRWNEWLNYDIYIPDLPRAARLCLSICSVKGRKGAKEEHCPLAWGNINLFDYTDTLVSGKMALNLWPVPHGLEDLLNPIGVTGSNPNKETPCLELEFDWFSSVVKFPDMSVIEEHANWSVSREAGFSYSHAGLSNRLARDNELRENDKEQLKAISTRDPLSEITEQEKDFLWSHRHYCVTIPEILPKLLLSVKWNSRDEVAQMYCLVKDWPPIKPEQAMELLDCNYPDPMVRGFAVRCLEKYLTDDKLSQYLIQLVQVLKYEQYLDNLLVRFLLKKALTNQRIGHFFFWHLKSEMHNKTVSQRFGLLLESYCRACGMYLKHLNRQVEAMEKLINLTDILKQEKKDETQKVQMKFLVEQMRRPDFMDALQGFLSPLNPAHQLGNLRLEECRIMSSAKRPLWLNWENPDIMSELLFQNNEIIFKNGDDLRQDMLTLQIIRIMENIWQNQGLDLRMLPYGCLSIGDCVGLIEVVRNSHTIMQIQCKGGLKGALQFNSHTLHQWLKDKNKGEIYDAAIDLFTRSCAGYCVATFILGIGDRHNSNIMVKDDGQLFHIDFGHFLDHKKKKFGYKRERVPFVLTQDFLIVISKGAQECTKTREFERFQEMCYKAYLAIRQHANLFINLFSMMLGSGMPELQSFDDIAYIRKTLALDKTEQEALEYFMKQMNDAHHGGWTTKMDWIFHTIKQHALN

Structure (SMILES): CCNC(=O)Nc1cc(C(F)(F)F)c(-c2nc(N3CCOCC3)c3cc(CN4CCN(S(C)(=O)=O)CC4)cn3n2)cn1
- IC50 [1]: 0.0417 µM
- IC50 (SJRH30): 0.39 µM

Structure (SMILES): C[C@H]1COCCN1c1nc(-c2cnc(N)cc2C(F)(F)F)nn2cc(CN3CCN(S(C)(=O)=O)CC3)cc12
- IC50 [1]: 0.0505 µM
- IC50 (SJRH30): 0.97 µM

Structure (SMILES): CCOC(=O)Nc1cc(C(F)(F)F)c(-c2nc(N3CCOCC3)c3cc(CN4CCN(S(C)(=O)=O)CC4)cn3n2)cn1
- IC50 [1]: 0.021 µM
- IC50 (SJRH30): 3.27 µM

Structure (SMILES): CN(C)C(=O)c1ccc(NC(=O)Nc2ccc(-c3nc(N4CCOCC4)c4cc(CN5CCN(S(C)(=O)=O)CC5)cn4n3)cc2)cc1
- IC50 [1]: 0.0675 µM
- IC50 (SJRH30): 0.09 µM

Structure (SMILES): C=CC(=O)Nc1cc(C(F)(F)F)c(-c2nc(N3CCOCC3)c3cc(CN4CCN(S(C)(=O)=O)CC4)cn3n2)cn1
- IC50 [1]: 0.0199 µM
- IC50 (SJRH30): 0.71 µM

Structure (SMILES): CS(=O)(=O)N1CCN(Cc2cc3c(N4CCOCC4)nc(-c4cnc(NC(=O)Oc5ccccc5)cc4C(F)(F)F)nn3c2)CC1
- IC50 [1]: 0.0444 µM
- IC50 (SJRH30): 5.07 µM

Structure (SMILES): CS(=O)(=O)N1CCN(Cc2cc3c(N4CC5CCC(C4)O5)nc(-c4cnc(N)cc4C(F)(F)F)nn3c2)CC1
- IC50 [1]: 0.244 µM
- IC50 (SJRH30): 1.78 µM

Structure (SMILES): CS(=O)(=O)N1CCN(Cc2cc3c(N4CCOCC4)nc(-c4cnc(NC(=O)Nc5ccc(F)cc5)cc4C(F)(F)F)nn3c2)CC1
- IC50 [1]: 0.0177 µM
- IC50 (SJRH30): 0.18 µM

Structure (SMILES): Cc1nc(NC(=O)N2CCC[C@H]2C(N)=O)sc1-c1ccnc(C(C)(C)C(F)(F)F)c1 [ALPELISIB]
- IC50 [2]: 0.0109 µM
- IC50 [3]: 1.67 µM
- IC50 (SJRH30): 7.6 µM

Structure (SMILES): CS(=O)(=O)N1CCN(Cc2cc3c(N4CCOCC4)nc(-c4ccc(NC(=O)Nc5ccc(F)cc5)cc4)nn3c2)CC1
- IC50 (NCI-H460): 0.897 µM
- IC50 (Calu-3): 2.36 µM
- IC50 (NCI-H358): 1.29 µM
- IC50 (NCI-H23): 0.695 µM
- IC50 [1]: 0.105 µM
- IC50 (NCI-H522): 1.02 µM
- IC50 (SJRH30): 0.23 µM
- IC50 (NCI-H226): 1.08 µM
- IC50 (NCI-H1650): 2.3 µM
- IC50 (A549): 1.64 µM
- IC50 (NCI-H1975): 0.46 µM

Structure (SMILES): CS(=O)(=O)N1CCN(Cc2cc3nc(-c4cccc5[nH]ncc45)nc(N4CCOCC4)c3s2)CC1 [PICTILISIB]
- Activity (SK-OV-3): Active
- IC50 (NCI-H460): 1.26 µM
- Activity (PC-3): Active
- Activity (BT-474): Active
- IC50 (Calu-3): 2.87 µM
- Activity (MCF7): Active
- Activity (T47D): Active
- IC50 (NCI-H358): 1.33 µM
- Activity (LoVo): Active
- IC50 (NCI-H23): 0.936 µM
- Activity (HCC1954): Active
- IC50 (NCI-H522): 2.14 µM
- IC50 (SJRH30): 0.478 µM
- IC50 (NCI-H226): 5.91 µM
- Activity (SK-BR-3): Active
- IC50 (NCI-H1650): 4.73 µM
- Activity (MDA-MB-231): Active
- IC50 (A549): 2.48 µM
- IC50 (NCI-H1975): 0.703 µM
- Activity (ZR-75-1): Active

Structure (SMILES): CS(=O)(=O)N1CCN(Cc2cc3c(N4CCOCC4)nc(-c4cnc(N)cc4C(F)(F)F)nn3c2)CC1
- IC50 [1]: 0.0554 µM
- IC50 (SJRH30): 0.88 µM

Structure (SMILES): CN1CCN(C(=O)c2ccc(NC(=O)Nc3ccc(-c4nc(N5CCOCC5)c5cc(CN6CCN(S(C)(=O)=O)CC6)cn5n4)cc3)cc2)CC1
- IC50 (NCI-H460): 0.293 µM
- IC50 (Calu-3): 0.79 µM
- IC50 (NCI-H358): 0.187 µM
- IC50 (NCI-H23): 0.052 µM
- IC50 [1]: 0.0411 µM
- IC50 (NCI-H522): 0.751 µM
- IC50 (SJRH30): 0.07 µM
- IC50 (NCI-H226): 0.106 µM
- IC50 (NCI-H1650): 0.344 µM
- IC50 (A549): 0.144 µM
- IC50 (NCI-H1975): 0.025 µM

Structure (SMILES): CN(C)C1CCN(C(=O)c2ccc(NC(=O)Nc3ccc(-c4nc(N5CCOCC5)c5cc(CN6CCN(S(C)(=O)=O)CC6)cn5n4)cc3)cc2)CC1
- IC50 [1]: 0.0396 µM
- IC50 (SJRH30): 0.08 µM

Structure (SMILES): CNC(=O)Nc1cc(C(F)(F)F)c(-c2nc(N3CCOCC3)c3cc(CN4CCN(S(C)(=O)=O)CC4)cn3n2)cn1
- IC50 [1]: 0.0236 µM
- IC50 (SJRH30): 0.15 µM
